Published values gathered from unrelated publications.
Each line is one published result; the experiments were not run side by side.
Target: Aurora kinase B (AURKB, Homo sapiens, UniProt Q96GD4)

SMILES	test	setting	remaining binding [%]
C[C@@H]1CN(c2ccc3ncc(-c4ccc5[nH]nc(C6CC6)c5c4)n3n2)C[C@H](C)O1	binding, competition with immobilised ligand	0.5 µM	82
COc1ccnn2ncc(-c3ccnc(N(C)C)n3)c12	binding	1 µM	100
O=C(NCC1CCOCC1)c1n[nH]cc1NC(=O)c1c(F)cccc1F	binding, competition with immobilised ligand	1 µM	78
C[C@H]1CCN(c2nccc(-c3cnn4ncccc34)n2)C1	binding	1 µM	70
CNC(=O)Nc1ccc2c(c1)CC[C@@]21OC(=O)N(CC(=O)N(Cc2ccc(F)cc2)[C@@H](C)C(F)(F)F)C1=O	cell-free assay, competition with immobilised ligand	1 µM	86
CC(C)(C)c1ccc(-c2nc(CBr)nn2-c2cccc(O)c2)cc1	cell-free assay, competition with immobilised ligand	10 µM	69
O=C(c1ccc(Nc2ncc(Cl)c(-c3cc4ccccc4s3)n2)cc1)N1CCC(N2CCCC2)CC1	binding, competition with immobilised ligand	1 µM	17
CSc1cccnc1N1CCN(Cc2nc3ccccc3[nH]2)CC1	cell-free assay, competition with immobilised ligand	1 µM	67
O=C(c1ccc(Nc2nccc(-c3cc4ccccc4s3)n2)cc1)N1CCC(N2CCCC2)CC1	binding, competition with immobilised ligand	1 µM	63
C[C@@H]1CN(c2cc(-c3n[nH]c4ccc(OC5(C)CC5)cc34)ncn2)C[C@H](C)O1	cell-free assay, competition with immobilised ligand	0.1 µM	73
CN(CCCC(F)(F)F)c1nccc(-c2cnn3ncccc23)n1	binding	1 µM	98
O=C(NCc1ncc(C(F)(F)F)cc1Cl)c1ccc2c(c1)C1(CCS(=O)(=O)CC1)[C@@H](C1CC1)N2S(=O)(=O)c1ccc(F)cc1	cell-free assay, competition with immobilised ligand	1 µM	66
O=C(c1ccc(Nc2ncc(Cl)c(-c3ccc(Cl)s3)n2)cc1)N1CCC(N2CCCC2)CC1	binding, competition with immobilised ligand	1 µM	8.3
COc1ccc2c(O[C@@H]3C[C@H]4C(=O)N[C@]5(C(=O)O)CC5/C=C\CCCCC[C@H](NC(=O)OC5CCCC5)C(=O)N4C3)cc(-c3csc(NC(=O)C(C)C)n3)nc2c1C (some centres unmarked)	cell-free assay, competition with immobilised ligand	1 µM	91
COc1cnc(Nc2cccc(S(N)(=O)=O)c2)nc1N1CCN(c2ccccc2)C(=O)C1	binding, competition with immobilised ligand	1 µM	63
CN(C)c1nccc(-c2cnc3ncccn23)n1	binding	1 µM	76
FC(F)(F)Oc1cccc(-c2cnc3ccc(-c4ccncc4)nn23)c1	cell-free assay, competition with immobilised ligand	5 µM	73
C[C@@H](c1ccc(-n2cnc3c(N)ncnc32)cc1)N1CCc2nn(C)c(Cc3ccccc3)c2C1=O	binding, competition with immobilised ligand	0.1 µM	65
CC(=O)N1CCC(c2ccc(C(=O)NC3=NCCN3)cc2C(F)(F)F)CC1	cell-free assay, competition with immobilised ligand	1 µM	100
C=CC(=O)N1CCC(C(=O)NCC(=O)N2CCN(c3nc(-c4cnc(N)nc4C(F)F)nc(N4CCOCC4)n3)CC2)CC1	binding, competition with immobilised ligand	1 µM	56
COc1cnc(Nc2cccc(S(N)(=O)=O)c2)nc1N1CCN(c2ccccc2)CC1	binding, competition with immobilised ligand	1 µM	89
N[C@H]1CCN(c2nccc(-c3cnn4ncccc34)n2)C1	binding	1 µM	77
c1cncc(-c2cccc(Nc3nccc(NC4CCCCC4)n3)c2)c1	binding, competition with immobilised ligand	10 µM	23
